In ChEMBL document CHEMBL1629416, “Developing dual functional allosteric modulators of GABA(A) receptors” (Bioorg Med Chem, 2010):

Assays:
[1] = molecular target: T1, GABA-A receptor; alpha-3/beta-3/gamma-2 (Homo sapiens, UniProt P18507+P28472+P34903); test: Binding affinity to human alpha3beta3gamma2 GABA receptor expressed in Xenopus laevis oocytes; format: cell-based, Oocyte
T1 sequence (P18507 whole entry): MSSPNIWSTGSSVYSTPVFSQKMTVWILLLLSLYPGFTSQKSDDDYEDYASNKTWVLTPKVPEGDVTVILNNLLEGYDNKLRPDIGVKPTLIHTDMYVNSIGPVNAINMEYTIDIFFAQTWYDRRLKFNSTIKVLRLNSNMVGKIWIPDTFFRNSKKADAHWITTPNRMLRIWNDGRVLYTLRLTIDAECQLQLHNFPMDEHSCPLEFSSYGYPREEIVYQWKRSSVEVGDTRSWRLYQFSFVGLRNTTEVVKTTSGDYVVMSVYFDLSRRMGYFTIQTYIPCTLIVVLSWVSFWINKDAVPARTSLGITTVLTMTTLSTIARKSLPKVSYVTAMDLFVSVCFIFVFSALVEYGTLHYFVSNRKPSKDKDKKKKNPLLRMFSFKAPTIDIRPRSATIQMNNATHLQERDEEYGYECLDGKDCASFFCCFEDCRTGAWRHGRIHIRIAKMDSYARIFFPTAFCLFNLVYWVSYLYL
T1 sequence (P28472 whole entry): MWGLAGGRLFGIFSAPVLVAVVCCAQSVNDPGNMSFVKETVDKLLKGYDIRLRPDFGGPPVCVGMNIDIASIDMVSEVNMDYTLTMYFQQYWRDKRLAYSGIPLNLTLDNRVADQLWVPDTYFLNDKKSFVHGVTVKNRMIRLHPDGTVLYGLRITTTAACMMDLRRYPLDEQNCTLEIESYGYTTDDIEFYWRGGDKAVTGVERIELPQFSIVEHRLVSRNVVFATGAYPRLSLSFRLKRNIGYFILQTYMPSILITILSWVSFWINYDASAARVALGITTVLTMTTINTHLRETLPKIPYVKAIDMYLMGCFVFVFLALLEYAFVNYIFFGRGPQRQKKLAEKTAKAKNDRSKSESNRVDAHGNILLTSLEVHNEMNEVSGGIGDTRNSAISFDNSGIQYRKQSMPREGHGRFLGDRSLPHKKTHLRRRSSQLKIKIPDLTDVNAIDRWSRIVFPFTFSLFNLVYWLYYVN
T1 sequence (P34903 whole entry): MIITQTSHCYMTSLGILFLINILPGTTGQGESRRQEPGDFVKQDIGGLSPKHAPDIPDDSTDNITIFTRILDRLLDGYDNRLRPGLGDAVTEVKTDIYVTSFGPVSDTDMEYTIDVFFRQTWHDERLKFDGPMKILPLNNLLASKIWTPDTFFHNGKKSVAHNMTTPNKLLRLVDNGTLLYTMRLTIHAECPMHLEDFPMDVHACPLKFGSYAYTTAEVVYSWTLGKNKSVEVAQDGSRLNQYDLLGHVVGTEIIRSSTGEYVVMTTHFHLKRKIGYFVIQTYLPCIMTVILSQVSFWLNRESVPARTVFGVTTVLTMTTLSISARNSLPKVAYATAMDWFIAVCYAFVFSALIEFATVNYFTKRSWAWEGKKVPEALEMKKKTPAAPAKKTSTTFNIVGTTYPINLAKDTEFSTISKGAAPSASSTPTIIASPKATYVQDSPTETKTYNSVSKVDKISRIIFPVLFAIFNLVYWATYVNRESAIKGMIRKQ

[2] = molecular target: T2, GABA-A receptor; alpha-5/beta-3/gamma-2 (Homo sapiens) (UniProt P18507+P28472+P31644); test: Negative allosteric modulation of human alpha5beta3gamma2 GABA receptor expressed in Xenopus laevis oocytes at 1 uM; format: cell-based; details: Oocyte
Summary of the method: (§1)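 Two-electrode voltage clamp on oocytes expressing human α/β/γ2 subtypes, used 2–10 days after injection. […] Baseline was the mean of three GABA-alone pulses. Result is % modulation, mean ± SEM over individual oocytes.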

[3] = molecular target: T3, GABA-A receptor; alpha-2/beta-3/gamma-2 (Homo sapiens) (UniProt P18507+P28472+P47869); test: Negative allosteric modulation of human alpha2beta3gamma2 GABA receptor expressed in Xenopus laevis oocytes at 1 uM; format: cell-based; details: Oocyte; summary of the method: as §1
[4] = molecular target: T4, GABA-A receptor; alpha-2/beta-3/gamma-2 (Homo sapiens, UniProt P18507+P28472+P47869); test: Binding affinity to human alpha2beta3gamma2 GABA receptor expressed in Xenopus laevis oocytes; format: cell-based, Oocyte
T4 sequence (P18507 whole entry): T1 sequence (P18507 whole entry)
T4 sequence (P28472 whole entry): T1 sequence (P28472 whole entry)
T4 sequence (P47869 whole entry): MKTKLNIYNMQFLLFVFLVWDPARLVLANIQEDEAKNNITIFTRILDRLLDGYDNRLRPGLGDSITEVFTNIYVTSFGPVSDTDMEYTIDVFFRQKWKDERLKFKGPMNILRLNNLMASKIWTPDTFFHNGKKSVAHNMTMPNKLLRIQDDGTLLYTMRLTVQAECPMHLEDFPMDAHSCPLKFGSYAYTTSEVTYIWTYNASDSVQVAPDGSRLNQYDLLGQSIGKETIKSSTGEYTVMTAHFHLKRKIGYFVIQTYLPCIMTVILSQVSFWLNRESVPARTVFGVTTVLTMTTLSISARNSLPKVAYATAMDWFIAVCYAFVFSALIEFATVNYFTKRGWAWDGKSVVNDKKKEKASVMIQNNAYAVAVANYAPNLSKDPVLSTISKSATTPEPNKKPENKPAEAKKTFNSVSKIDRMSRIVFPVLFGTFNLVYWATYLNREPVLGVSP

[5] = molecular target: T5, GABA-A receptor; alpha-1/beta-2/gamma-2 (Homo sapiens, UniProt P14867+P18507+P47870); test: Binding affinity to human alpha1beta2gamma2 GABA receptor expressed in Xenopus laevis oocytes; format: cell-based, Oocyte
T5 sequence (P14867 whole entry): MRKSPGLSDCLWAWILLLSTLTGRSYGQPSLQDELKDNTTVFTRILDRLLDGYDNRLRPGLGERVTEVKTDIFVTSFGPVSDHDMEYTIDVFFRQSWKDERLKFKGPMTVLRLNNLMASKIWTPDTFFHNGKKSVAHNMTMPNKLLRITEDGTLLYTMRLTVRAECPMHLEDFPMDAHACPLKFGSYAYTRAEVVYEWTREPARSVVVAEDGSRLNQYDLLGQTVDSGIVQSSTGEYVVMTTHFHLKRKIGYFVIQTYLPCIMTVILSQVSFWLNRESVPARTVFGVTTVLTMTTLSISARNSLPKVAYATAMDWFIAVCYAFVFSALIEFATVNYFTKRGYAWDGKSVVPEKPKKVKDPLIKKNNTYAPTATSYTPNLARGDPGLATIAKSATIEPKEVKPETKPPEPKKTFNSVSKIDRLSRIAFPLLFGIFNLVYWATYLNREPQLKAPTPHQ
T5 sequence (P47870 whole entry): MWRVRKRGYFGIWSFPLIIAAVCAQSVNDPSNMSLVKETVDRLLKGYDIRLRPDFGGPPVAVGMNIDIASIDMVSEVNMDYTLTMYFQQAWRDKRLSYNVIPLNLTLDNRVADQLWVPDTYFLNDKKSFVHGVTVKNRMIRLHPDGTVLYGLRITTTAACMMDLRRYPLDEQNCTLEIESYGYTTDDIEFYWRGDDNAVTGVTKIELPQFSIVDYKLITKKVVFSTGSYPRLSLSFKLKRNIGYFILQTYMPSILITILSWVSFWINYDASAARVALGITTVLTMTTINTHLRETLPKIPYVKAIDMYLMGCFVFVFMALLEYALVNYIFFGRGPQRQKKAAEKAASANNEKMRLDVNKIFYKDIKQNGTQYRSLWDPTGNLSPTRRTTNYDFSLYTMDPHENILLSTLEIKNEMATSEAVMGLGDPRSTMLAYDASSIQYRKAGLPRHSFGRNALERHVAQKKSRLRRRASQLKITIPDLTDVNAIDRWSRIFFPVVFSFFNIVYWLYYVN
T5 sequence (P18507 whole entry): T1 sequence (P18507 whole entry)

[6] = molecular target: T6, GABA-A receptor; alpha-5/beta-3/gamma-2 (Homo sapiens, UniProt P18507+P28472+P31644); test: Binding affinity to human alpha5beta3gamma2 GABA receptor expressed in Xenopus laevis oocytes; format: cell-based, Oocyte
T6 sequence (P18507 whole entry): T1 sequence (P18507 whole entry)
T6 sequence (P28472 whole entry): T1 sequence (P28472 whole entry)
T6 sequence (P31644 whole entry): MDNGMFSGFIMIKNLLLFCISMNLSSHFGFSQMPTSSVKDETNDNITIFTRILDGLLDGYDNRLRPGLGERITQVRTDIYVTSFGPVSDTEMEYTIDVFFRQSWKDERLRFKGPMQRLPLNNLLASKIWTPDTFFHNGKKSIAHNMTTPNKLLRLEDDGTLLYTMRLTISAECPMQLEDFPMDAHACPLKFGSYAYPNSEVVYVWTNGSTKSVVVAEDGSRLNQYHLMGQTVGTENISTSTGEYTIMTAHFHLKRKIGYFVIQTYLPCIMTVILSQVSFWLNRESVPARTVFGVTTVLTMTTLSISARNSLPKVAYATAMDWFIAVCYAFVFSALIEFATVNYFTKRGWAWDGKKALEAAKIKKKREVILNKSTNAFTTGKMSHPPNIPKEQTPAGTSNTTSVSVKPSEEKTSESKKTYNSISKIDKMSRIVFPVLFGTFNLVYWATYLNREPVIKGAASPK

[7] = molecular target: T7, GABA-A receptor; alpha-1/beta-2/gamma-2 (Homo sapiens) (UniProt P14867+P47870+P18507); test: Negative allosteric modulation of human alpha1beta2gamma2 GABA receptor expressed in Xenopus laevis oocytes at 1 uM; format: cell-based; details: Oocyte
[8] = molecular target: T8, GABA-A receptor; alpha-3/beta-3/gamma-2 (Homo sapiens) (UniProt P18507+P28472+P34903); test: Negative allosteric modulation of human alpha3beta3gamma2 GABA receptor expressed in Xenopus laevis oocytes at 1 uM; format: cell-based; details: Oocyte
[9] = molecular target: T3, GABA-A receptor; alpha-2/beta-3/gamma-2 (Homo sapiens); test: Positive allosteric modulation of human alpha2beta3gamma2 GABA receptor expressed in Xenopus laevis oocytes at 1 uM; format: cell-based; details: Oocyte; summary of the method: as §1
[10] = molecular target: T2, GABA-A receptor; alpha-5/beta-3/gamma-2 (Homo sapiens); test: Positive allosteric modulation of human alpha5beta3gamma2 GABA receptor expressed in Xenopus laevis oocytes at 1 uM; format: cell-based; details: Oocyte; summary of the method: as §1
[11] = molecular target: T7, GABA-A receptor; alpha-1/beta-2/gamma-2 (Homo sapiens); test: Positive allosteric modulation of human alpha1beta2gamma2 GABA receptor expressed in Xenopus laevis oocytes at 1 uM; format: cell-based; details: Oocyte; summary of the method: as §1
[12] = molecular target: T8, GABA-A receptor; alpha-3/beta-3/gamma-2 (Homo sapiens); test: Positive allosteric modulation of human alpha3beta3gamma2 GABA receptor expressed in Xenopus laevis oocytes at 1 uM; format: cell-based; details: Oocyte; summary of the method: as §1
[13] = molecular target: T4, GABA-A receptor; alpha-2/beta-3/gamma-2; test: Displacement of [3H]flunitrazepam from human alpha2beta3gamma2 GABA receptor in Sf9 membranes after 1 hr by liquid scintillation counting
Summary of the method: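 [3H]Flunitrazepam (3 nM) competition on recombinant Sf9 membranes co-expressing α, β and γ2 subunits. Compound incubated 1 h at 4 °C in 20 mM Tris–citrate, 200 mM NaCl, pH 7.8, with membrane protein.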

SMILES | EC50 [1] | Activity [2] | Activity [3] | EC50 [4] | EC50 [6] | Activity [7] | Activity [9] | Activity [10] | other results
CCCNC(=O)c1nnc2c(-c3cncc(C(=O)N4CCC4)c3)cccc2c1N | 174 nM | 45% | 5% | 54 nM | 455 nM | 14% |  |  | EC50 [5]: 389 nM; Activity [8]: 11%
Nc1c(C(=O)NC2CC2)nnc2c(-c3ncccn3)c(F)ccc12 |  |  |  |  |  |  | 39% | 2% | 
CN1C(=O)CN=C(c2ccccc2)c2cc(Cl)ccc21 |  |  |  |  |  |  | 177% | 153% | Activity [11]: 192%; Activity [12]: 207%
CCc1c(C(=O)OC)ncc2[nH]c3cc(OC)c(OC)cc3c12 | 10 nM | 69% | 61% | 14 nM | 3 nM | 68% |  |  | EC50 [5]: 9 nM; Activity [8]: 58%
CCCNC(=O)c1nnc2c(-c3ncccn3)c(F)ccc2c1N |  | 3% |  |  |  |  | 31% |  | Ki [13]: 6 nM
Nc1c(C(=O)N2CCC2)nnc2c(-c3ncccn3)cccc12 |  | 22% | 5% |  |  |  |  |  | 
CCCNC(=O)c1nnc2c(-c3ncccn3)cccc2c1N | 379 nM |  |  | 104 nM | 1130 nM | 5% |  |  | Activity [12]: 41%; Ki [13]: 380 nM
CC1CN(C(=O)c2nnc3c(-c4ncccn4)c(F)ccc3c2N)C1 |  |  |  |  |  |  | 18% | 0% | 
